From ChEMBL document CHEMBL3120098, “Structure-activity relationship (SAR) optimization of 6-(indol-2-yl)pyridine-3-sulfonamides: identification of potent, selective, and orally bioavailable small molecules targeting hepatitis C (HCV) NS4B” (J Med Chem, 2014)

Legend:
[1] = system: Hepatitis C virus; test: Antiviral activity against HCV1b Con1 infected in human HuH7 cells assessed as inhibition of viral RNA replication by RT-PCR analysis; assay type: functional, organism-based, Hepacivirus hominis; settings: isolate Con1, Huh-7
[2] = AUC (0 to 6 hrs) in Sprague-Dawley rat at 10 mg/kg, po; assay type: ADME, organism-based; parameters: time < 6 hr, dose 10 mg/kg, route oral; settings: plasma
[3] = Ratio of EC50 for HCV1b Con1 to plasma concentration in Sprague-Dawley rat at 10 mg/kg, po after 6 hrs
[4] = Toxicity in human HuH7 cells assessed as effect on GAPDH mRNA level; assay type: cell-based, Huh-7
Procedure, shortened: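 Run in parallel with replicon assay in Con1 replicon Huh-7 cells (0.5% DMSO, 37 °C); endogenous GAPDH mRNA quantified by TaqMan RT-PCR; highest concentration tested 10000 nM.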

[5] = target: T1, Cytochrome P450 3A4 (Homo sapiens, UniProt P08684); test: Inhibition of CYP3A4 in human liver microsomes; assay type: ADME
[6] = target: Cytochrome P450 2D6 (Homo sapiens, UniProt P10635); test: Inhibition of CYP2D6 in human liver microsomes; assay type: ADME
[7] = system: Pregnane X receptor (Homo sapiens); test: Activation of PXR (unknown origin) at 10 uM by reporter gene assay
[8] = target: Cytochrome P450 2C9 (Homo sapiens, UniProt P11712); test: Inhibition of CYP2C9 in human liver microsomes; assay type: ADME
[9] = target: T1, Cytochrome P450 3A4; test: Induction of CYP3A4 activity in human hepatocytes at 10 uM relative to rifampicin; assay type: ADME, cell-based, Hepatocyte
Procedure, shortened: (§1)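 Cryopreserved cultured human hepatocytes incubated 3 days with compound at several concentrations; CYP3A4 enzyme activity and mRNA expression measured, expressed as percent induction relative to rifampicin.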

[10] = system: Hepatocyte; test: Induction of CYP3A4 mRNA expression in human hepatocytes at 3 uM relative to rifampicin; assay type: ADME, cell-based; procedure, shortened: as §1
[11] = system: Hepatitis C virus; test: Antiviral activity against HCV2a JFH-1 infected in human HuH7 cells assessed as inhibition of viral replication; assay type: functional, organism-based, Hepacivirus hominis; settings: JFH-1, Huh-7
[12] = target: T1, Cytochrome P450 3A4; test: Induction of CYP3A4 activity in human hepatocytes at 3 uM relative to rifampicin; assay type: ADME, cell-based, Hepatocyte; procedure, shortened: as §1
[13] = system: Hepatocyte; test: Induction of CYP3A4 mRNA expression in human hepatocytes at 10 uM relative to rifampicin; assay type: ADME, cell-based; procedure, shortened: as §1
[14] = Ratio of drug level in liver to plasma in Sprague-Dawley rat at 10 mg/kg, po after 6 hrs; assay type: ADME, organism-based; parameters: dose 10 mg/kg, route oral
Procedure, shortened: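 Male Sprague-Dawley rats, 10 mg/kg PO suspension in 0.4% hydroxypropyl methylcellulose; liver and plasma drug levels measured at 6 h, expressed as liver/plasma ratio.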

Chain of Cytochrome P450 2C9 (P11712 whole entry): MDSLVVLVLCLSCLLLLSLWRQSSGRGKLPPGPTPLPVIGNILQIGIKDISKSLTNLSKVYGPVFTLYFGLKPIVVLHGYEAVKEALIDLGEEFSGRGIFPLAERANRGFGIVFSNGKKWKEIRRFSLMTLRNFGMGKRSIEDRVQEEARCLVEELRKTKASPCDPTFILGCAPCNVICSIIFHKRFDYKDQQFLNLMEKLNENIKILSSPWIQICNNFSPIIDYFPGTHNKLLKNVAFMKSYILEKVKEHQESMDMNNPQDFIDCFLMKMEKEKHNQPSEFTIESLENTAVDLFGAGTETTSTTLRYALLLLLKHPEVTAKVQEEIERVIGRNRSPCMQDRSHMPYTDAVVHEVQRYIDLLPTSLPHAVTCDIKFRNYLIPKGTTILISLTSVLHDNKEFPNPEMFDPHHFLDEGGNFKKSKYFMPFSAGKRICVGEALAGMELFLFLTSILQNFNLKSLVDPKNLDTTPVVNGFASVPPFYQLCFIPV
Chain of Cytochrome P450 2D6 (P10635 whole entry): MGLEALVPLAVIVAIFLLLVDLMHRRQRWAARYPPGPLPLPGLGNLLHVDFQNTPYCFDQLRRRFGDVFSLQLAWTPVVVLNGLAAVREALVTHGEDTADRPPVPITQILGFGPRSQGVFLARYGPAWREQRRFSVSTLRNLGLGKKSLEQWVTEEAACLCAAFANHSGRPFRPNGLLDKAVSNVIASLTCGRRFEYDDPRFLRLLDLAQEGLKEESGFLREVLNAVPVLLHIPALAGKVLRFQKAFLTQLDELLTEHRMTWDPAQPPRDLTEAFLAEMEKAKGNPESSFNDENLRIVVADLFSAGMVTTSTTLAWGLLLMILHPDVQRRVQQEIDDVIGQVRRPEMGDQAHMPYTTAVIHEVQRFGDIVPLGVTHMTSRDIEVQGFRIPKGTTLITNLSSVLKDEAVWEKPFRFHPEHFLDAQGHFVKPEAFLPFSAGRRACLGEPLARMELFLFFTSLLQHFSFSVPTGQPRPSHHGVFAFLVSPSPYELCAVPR
T1 sequence (P08684 whole entry): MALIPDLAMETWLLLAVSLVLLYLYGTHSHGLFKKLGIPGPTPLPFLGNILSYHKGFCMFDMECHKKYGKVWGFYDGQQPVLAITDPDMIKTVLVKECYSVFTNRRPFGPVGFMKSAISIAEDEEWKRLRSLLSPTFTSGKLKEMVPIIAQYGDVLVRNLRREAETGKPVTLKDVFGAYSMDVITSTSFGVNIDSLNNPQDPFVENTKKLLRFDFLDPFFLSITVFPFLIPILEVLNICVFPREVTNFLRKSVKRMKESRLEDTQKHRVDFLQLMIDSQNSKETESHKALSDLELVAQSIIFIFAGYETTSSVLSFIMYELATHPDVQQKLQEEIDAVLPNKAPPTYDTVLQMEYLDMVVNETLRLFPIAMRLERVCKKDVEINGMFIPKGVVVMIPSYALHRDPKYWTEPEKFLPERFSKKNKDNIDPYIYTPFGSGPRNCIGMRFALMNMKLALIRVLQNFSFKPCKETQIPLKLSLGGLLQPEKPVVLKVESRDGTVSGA

Structure (SMILES) | EC50 [1] [nM] | AUC(0-t) at 6 h [2] [µM·h] | Ratio [3] | IC50 [4] [nM] | further results
CCc1cc2c(cc1F)c(C#N)c(-c1ccc(S(N)(=O)=O)cn1)n2-c1ncccn1 | > 10000 | – | – | – | –
CC(O)c1cc2c(cc1F)c(C#N)c(-c1ccc(S(N)(=O)=O)cn1)n2-c1ncccn1 (configuration not stated) | > 10000 | – | – | – | –
C[C@H](NS(=O)(=O)c1ccc(-c2c(C#N)c3cc(F)c(C4CC4)cc3n2-c2ncccn2)nc1)C(F)(F)F | 6 | 2.04 | 75 | > 10000 | –
C[C@H](NS(=O)(=O)c1ccc(-c2c(C#N)c3cc(F)c(C4CC4)cc3n2-c2ccc(F)cn2)nc1)C(F)(F)F | 12 | 1.7 | 20 | > 10000 | –
CCc1cc2c(cc1F)c(C#N)c(-c1ccc(S(=O)(=O)N[C@@H](C)C(F)(F)F)cn1)n2-c1ccncc1 | 9 | 6.38 | 47 | > 10000 | –
CCc1cc2c(cc1F)c(C#N)c(-c1ccc(S(=O)(=O)N[C@@H](C)C(F)(F)F)cn1)n2-c1cnccn1 | 4 | 0.345 | 14 | > 10000 | –
CCc1cc2c(cc1F)c(C#N)c(-c1ccc(S(=O)(=O)N[C@@H](C)C(F)(F)F)cn1)n2-c1ncc(F)cn1 | 3 | 8.69 | 136 | > 10000 | IC50 [5]: > 10000 nM; IC50 [6]: > 10000 nM; Activity [7]: 71%; IC50 [8]: > 10000 nM
Cc1cc(F)c2c(C#N)c(-c3ccc(S(=O)(=O)N[C@@H](C)C(F)(F)F)cn3)n(C3CCC3)c2c1 | 153 | – | – | > 10000 | –
C[C@H](NS(=O)(=O)c1ccc(-c2c(C#N)c3ccc(OC(F)F)cc3n2-c2ncccn2)nc1)C(F)(F)F | 7 | 20.1 | – | > 10000 | –
Cc1ccc2c(C#N)c(-c3ccc(S(=O)(=O)N[C@@H](C)C(F)(F)F)cn3)n(-c3ncccn3)c2c1 | 3 | – | – | > 10000 | –
C[C@H](NS(=O)(=O)c1ccc(-c2c(C#N)c3cc(F)c(OC(F)F)cc3n2-c2ncccn2)nc1)C(F)(F)F | 16 | 3.81 | – | > 10000 | –
C[C@H](NS(=O)(=O)c1ccc(-c2c(C#N)c3cc(O)c(OC(F)F)cc3n2C2CCC2)nc1)C(F)(F)F | 63 | – | – | > 10000 | –
Cc1cc2c(C#N)c(-c3ccc(S(=O)(=O)N[C@@H](C)C(F)(F)F)cn3)n(C3CCC3)c2cc1OC(F)F | 108 | – | – | 10000 | –
CCc1cc2c(C#N)c(-c3ccc(S(=O)(=O)N[C@@H](C)C(F)(F)F)cn3)n(C3CCC3)c2cc1OC(F)F | 1400 | – | – | > 10000 | –
Cc1cc2c(cc1F)c(C#N)c(-c1ccc(S(=O)(=O)N[C@@H](C)C(F)(F)F)cn1)n2C1CCC1 | 7 | 1.1 | 24 | > 10000 | Kp at 6 h [14]: 29.1
CCc1cc2c(cc1F)c(C#N)c(-c1ccc(S(=O)(=O)N[C@@H](C)C(F)(F)F)cn1)n2C1CCC1 | 4 | 0.3 | 18 | > 10000 | Kp at 6 h [14]: 30.6
C[C@H](NS(=O)(=O)c1ccc(-c2c(C#N)c3cc(F)c(C4CC4)cc3n2C2CCC2)nc1)C(F)(F)F | 28 | – | – | > 10000 | –
C[C@H](NS(=O)(=O)c1ccc(-c2c(C#N)c3cc(F)c(O)cc3n2C2CCC2)nc1)C(F)(F)F | 410 | – | – | > 10000 | –
C[C@H](NS(=O)(=O)c1ccc(-c2c(C#N)c3cc(F)c(Cl)cc3n2C2CCC2)nc1)C(F)(F)F | 460 | – | – | > 10000 | –
COc1cc2c(cc1F)c(C#N)c(-c1ccc(S(=O)(=O)N[C@@H](C)C(F)(F)F)cn1)n2C1CCC1 | 74 | – | – | > 10000 | –
CSc1cc2c(cc1F)c(C#N)c(-c1ccc(S(=O)(=O)N[C@@H](C)C(F)(F)F)cn1)n2C1CCC1 | 35 | – | – | > 10000 | –
C[C@H](NS(=O)(=O)c1ccc(-c2c(C#N)c3c(F)cc(OC(F)F)cc3n2C2CCC2)nc1)C(F)(F)F | 18 | – | – | > 10000 | –

Continued, in another order:

EC50 [1] [nM] | AUC(0-t) at 6 h [2] [µM·h] | Structure (SMILES) | Ratio [3] | IC50 [4] [nM] | further results
68 | – | CC(O)c1cc2c(cc1F)c(C#N)c(-c1ccc(S(=O)(=O)N[C@@H](C)C(F)(F)F)cn1)n2-c1ncccn1 (some centres not stated) | – | – | –
16 | – | C[C@H](NS(=O)(=O)c1ccc(-c2c(C#N)c3cc(F)c(C4CC4)cc3n2-c2ccccn2)nc1)C(F)(F)F | – | > 10000 | –
32 | – | Cc1cnc(-n2c(-c3ccc(S(=O)(=O)N[C@@H](C)C(F)(F)F)cn3)c(C#N)c3cc(F)c(C)cc32)nc1 | – | > 10000 | –
4 | 4.08 | Cc1cc2c(cc1F)c(C#N)c(-c1ccc(S(=O)(=O)N[C@@H](C)C(F)(F)F)cn1)n2-c1ncc(F)cn1 | 187 | > 10000 | IC50 [5]: > 10000 nM; IC50 [6]: > 10000 nM; Activity [7]: 96%; IC50 [8]: > 10000 nM
8 | 3.45 | Cc1cc2c(cc1F)c(C#N)c(-c1ccc(S(=O)(=O)N[C@@H](C)C(F)(F)F)cn1)n2-c1ccc(F)cn1 | 42 | > 10000 | –
25 | – | Cc1ccc(-n2c(-c3ccc(S(=O)(=O)N[C@@H](C)C(F)(F)F)cn3)c(C#N)c3cc(F)c(C)cc32)nc1 | – | > 10000 | –
3 | 8.54 | Cc1cc2c(cc1F)c(C#N)c(-c1ccc(S(=O)(=O)N[C@@H](C)C(F)(F)F)cn1)n2-c1ncccc1F | 194 | > 10000 | IC50 [5]: > 10000 nM; IC50 [6]: > 10000 nM; Activity [7]: 59%; IC50 [8]: > 10000 nM
400 | – | Cc1cc2c(cc1F)c(C#N)c(-c1ccc(S(=O)(=O)N[C@@H](C)C(F)(F)F)cn1)n2-c1ncccc1C | – | > 10000 | –
5 | 3.85 | CCc1cc2c(cc1F)c(C#N)c(-c1ccc(S(=O)(=O)N[C@@H](C)C(F)(F)F)cn1)n2-c1ccccn1 | 69 | > 10000 | IC50 [5]: > 10000 nM; IC50 [6]: > 10000 nM; Activity [7]: 54%; IC50 [8]: > 10000 nM
2 | 2.75 | CCc1cc2c(cc1F)c(C#N)c(-c1ccc(S(=O)(=O)N[C@@H](C)C(F)(F)F)cn1)n2-c1nccs1 | 347 | > 10000 | –
23 | 7.24 | CCc1cc2c(cc1F)c(C#N)c(-c1ccc(S(=O)(=O)N[C@@H](C)C(F)(F)F)cn1)n2-c1ncc(C)cn1 | 44 | > 10000 | –
13 | 1.79 | CCc1cc2c(cc1F)c(C#N)c(-c1ccc(S(=O)(=O)N[C@@H](C)C(F)(F)F)cn1)n2-c1ccc(F)cn1 | 12 | > 10000 | –
6 | 8.91 | Cc1cc2c(cc1F)c(C#N)c(-c1ccc(S(=O)(=O)N[C@@H](C)C(F)(F)F)cn1)n2-c1ncccn1 | 213 | > 10000 | Activity [9]: 3%; IC50 [5]: > 10000 nM; Activity [10]: 39.8%; EC50 [11]: 2200 nM; Activity [12]: 7%; Activity [13]: 41.5%; IC50 [6]: > 10000 nM; Activity [7]: 36%; IC50 [8]: > 10000 nM
18 | 4.52 | Cc1cc2c(cc1F)c(C#N)c(-c1ccc(S(=O)(=O)N[C@@H](C)C(F)(F)F)cn1)n2-c1ccccn1 | 49 | > 10000 | –
11 | 6.39 | Cc1cc2c(cc1F)c(C#N)c(-c1ccc(S(=O)(=O)N[C@@H](C)C(F)(F)F)cn1)n2-c1cccnc1 | 65 | > 10000 | –
11 | 2.6 | Cc1cc2c(cc1F)c(C#N)c(-c1ccc(S(=O)(=O)N[C@@H](C)C(F)(F)F)cn1)n2-c1ccncc1 | 24 | > 10000 | –
9 | 0.885 | Cc1cc2c(cc1F)c(C#N)c(-c1ccc(S(=O)(=O)N[C@@H](C)C(F)(F)F)cn1)n2-c1cnccn1 | 9 | > 10000 | –
13 | 3.26 | Cc1cc2c(cc1F)c(C#N)c(-c1ccc(S(=O)(=O)N[C@@H](C)C(F)(F)F)cn1)n2-c1cccnn1 | 22 | > 10000 | –
3 | 1.76 | Cc1cc2c(cc1F)c(C#N)c(-c1ccc(S(=O)(=O)N[C@@H](C)C(F)(F)F)cn1)n2-c1nccs1 | 96 | > 10000 | –
20 | 10.3 | Cc1cc2c(cc1F)c(C#N)c(-c1ccc(S(=O)(=O)N[C@@H](C)C(F)(F)F)cn1)n2-c1cscn1 | 35 | > 10000 | –
7 | 6.27 | Cc1cc2c(cc1F)c(C#N)c(-c1ccc(S(=O)(=O)N[C@@H](C)C(F)(F)F)cn1)n2-c1cncs1 | 38 | > 10000 | –
2 | 0.48 | Cc1cc2c(cc1F)c(C#N)c(-c1ccc(S(=O)(=O)N[C@@H](C)C(F)(F)F)cn1)n2-c1cccs1 | 29 | > 10000 | –
